ChEMBL document CHEMBL1629653, “CMY-31 and CMY-36 cephalosporinases encoded by ColE1-like plasmids” (Antimicrob Agents Chemother, 2009)

B1: Class C beta-lactamase CMY-36 (Klebsiella pneumoniae), Q48435 (protein)
chain: MMKKSLCCALLLTASFSTFAAAKTEQQIADIVNRTITPLMQEQAIPGMAVAVIYQGKPYYFTWGKADIANNHPVTQQTLFELGSVSKTFNGVLGGDCIARGEIKLSDPVTKYWPELTGKQWQGIRLLHLATYTAGGLPLQIPDDVRDKAALLHFYQNWQPQWTPGAKRLYANSSIGLFGALAVKPSGMSYEEAMTRRVLQPLKLAHTWITVPENEQKDYAWGYREGKPVHVSPGQLDAEAYGVKSSVIDMARWVQANMDASHVQEKTLQQGIALAQSRYWRIGDMYQGLGWEMLNWPLKADSIINGSDSKVALAALPAVEVNPPAPAVKASWVHKTGSTGGFGSYVAFVPEKNLGIVMLANKSYPNPVRVEAAWRILEKLQ
B2: Efflux transporter (Salmonella newport), Q3S5C3 (protein)
chain: MSWIVLLIAGLLEVVWAIGLKYTHGFTRLTPSIITIAAMIVSIAMLSWAMRTLPVGTAYAVWTGIGAVGAAITGILLLGESASPARLLSLGLIVAGIIGLKLSTH

Key:
[1] = substrate: CC1(C)S[C@@H]2[C@H](NC(=O)Cc3ccccc3)C(=O)N2[C@H]1C(=O)O; test: (§1) Activity of Klebsiella pneumoniae HP205 cephalosporinase CMY-36 by spectrophotometry
Summary of the method: (§2)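 CMY β-lactamases purified from sonicated, ultracentrifuge-clarified extracts of E. coli DH5α clones (pB-cmy36, pB-cmy2) by Q- then S-Sepharose ion exchange (>90% pure by SDS-PAGE); steady-state hydrolysis kinetics measured spectrophotometrically, CMY-2 run in parallel.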

[2] = substrate: O=C(Cc1cccs1)N[C@@H]1C(=O)N2C(C(=O)O)=C(/C=C/c3ccc([N+](=O)[O-])cc3[N+](=O)[O-])CS[C@H]12; test: as §1; summary of the method: as §2
[3] = substrate: O=C(Cc1cccs1)N[C@@H]1C(=O)N2C(C(=O)[O-])=C(C[n+]3ccccc3)CS[C@H]12; test: as §1; summary of the method: as §2
[4] = substrate: CO/N=C(\C(=O)N[C@@H]1C(=O)N2C(C(=O)O)=C(COC(C)=O)CS[C@H]12)c1csc(N)n1; test: as §1; summary of the method: as §2
[5] = substrate: CC1(C)S[C@@H]2[C@H](NC(=O)Cc3ccccc3)C(=O)N2[C@H]1C(=O)O; test: (§3) Ratio of Kcat to Km for Klebsiella pneumoniae cephalosporinase CMY-36 by spectrophotometry; summary of the method: as §2
[6] = substrate: O=C(Cc1cccs1)N[C@@H]1C(=O)N2C(C(=O)O)=C(/C=C/c3ccc([N+](=O)[O-])cc3[N+](=O)[O-])CS[C@H]12; test: as §3; summary of the method: as §2
[7] = substrate: O=C(Cc1cccs1)N[C@@H]1C(=O)N2C(C(=O)[O-])=C(C[n+]3ccccc3)CS[C@H]12; test: as §3; summary of the method: as §2
[8] = substrate: CC1(C)S[C@@H]2[C@H](NC(=O)Cc3ccccc3)C(=O)N2[C@H]1C(=O)O; conditions: Salmonella enterica subsp. enterica serovar Newport; AM17274
[9] = substrate: O=C(Cc1cccs1)N[C@@H]1C(=O)N2C(C(=O)O)=C(/C=C/c3ccc([N+](=O)[O-])cc3[N+](=O)[O-])CS[C@H]12; conditions: Salmonella enterica subsp. enterica serovar Newport; AM17274
[10] = substrate: O=C(Cc1cccs1)N[C@@H]1C(=O)N2C(C(=O)[O-])=C(C[n+]3ccccc3)CS[C@H]12; conditions: Salmonella enterica subsp. enterica serovar Newport; AM17274
[11] = substrate: CC1(C)S[C@@H]2[C@H](NC(=O)Cc3ccccc3)C(=O)N2[C@H]1C(=O)O; conditions: Salmonella enterica subsp. enterica serovar Newport; AM17274; remark: listed apart in the source
[12] = substrate: O=C(Cc1cccs1)N[C@@H]1C(=O)N2C(C(=O)O)=C(/C=C/c3ccc([N+](=O)[O-])cc3[N+](=O)[O-])CS[C@H]12; conditions: Salmonella enterica subsp. enterica serovar Newport; AM17274; remark: listed apart in the source
[13] = substrate: O=C(Cc1cccs1)N[C@@H]1C(=O)N2C(C(=O)[O-])=C(C[n+]3ccccc3)CS[C@H]12; conditions: Salmonella enterica subsp. enterica serovar Newport; AM17274; remark: listed apart in the source
[14] = substrate: CO/N=C(\C(=O)N[C@@H]1C(=O)N2C(C(=O)O)=C(COC(C)=O)CS[C@H]12)c1csc(N)n1; conditions: Salmonella enterica subsp. enterica serovar Newport; AM17274

Protein | Km [1] [µM] | kcat [1] [s⁻¹] | Km [2] [µM] | kcat [2] [s⁻¹] | Km [3] [µM] | kcat [3] [s⁻¹] | kcat [4] [s⁻¹] | kcat/Km [5] [µM⁻¹ s⁻¹] | kcat/Km [6] [µM⁻¹ s⁻¹] | kcat/Km [7] [µM⁻¹ s⁻¹] | kcat/Km [8] [µM⁻¹ s⁻¹] | kcat/Km [9] [µM⁻¹ s⁻¹] | kcat/Km [10] [µM⁻¹ s⁻¹] | Km [11] [µM] | kcat [11] [s⁻¹] | Km [12] [µM] | kcat [12] [s⁻¹] | kcat [13] [s⁻¹] | kcat [14] [s⁻¹]
B1 | 0.3 | 9.1 | 7.3 | 910 | 150 | 360 | < 0.01 | 30.3 | 125 | 2.4 |  |  |  |  |  |  |  |  | 
B2 |  |  |  |  |  |  |  |  |  |  | 25.7 | 96 | 2.1 | 0.3 | 7.7 | 10 | 960 | 310 | < 0.01
